Measurements published in ChEMBL document CHEMBL3875213, “Quinolines: Microwave-assisted synthesis and their antifungal, anticancer and radical scavenger properties” (Bioorg Med Chem, 2017).
Values after ≈ are worked out from the molar mass of the structure shown. Active and inactive are the calls of the source. The rule behind the calls is not given here.

Test system: not listed separately
Experiment: Antifungal activity against Cryptococcus neoformans ATCC 32264 incubated for 48 hrs under dark condition by broth microdilution assay
Format: functional
Conditions: not given
Outline: (§1)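 Broth microdilution per CLSI M27-A3 in RPMI-1640. Inocula adjusted to 1-5 x 10^3 CFU/mL. Stocks in DMSO (≤1%), final 3.9-250.0 µg/mL. Incubated 48 h at 30 °C in a moist, dark chamber, read at OD 405. % inhibition computed from growth and sterility control wells, run in triplicate. MIC80/MIC50 taken from four-parameter logistic concentration-response curves; amphotericin B as positive control.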

| MIC50 [µg/mL] | MIC80 [µg/mL] | SMILES |
| --- | --- | --- |
| 250 (≈ 803 µM) | 250 (≈ 803 µM) | COc1ccc2nc(-c3ccccc3)cc(-c3ccccc3)c2c1 |
| 15.6 (≈ 41.2 µM) | > 250 | Fc1ccc(-c2cc(-c3ccccc3)c3cc(Br)ccc3n2)cc1 |
| 62.5 (≈ 139 µM) | 250 (≈ 555 µM) | COc1cc(-c2cc(-c3ccccc3)c3cc(Br)ccc3n2)cc(OC)c1OC |

Test system: not listed separately
Experiment: Antiproliferative activity against human CCD-19Lu cells after 24 hrs by MTT assay
Format: cell-based
Conditions: not given
Outline: (§2)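 Cells grown in medium with 10% foetal bovine serum and 1% L-glutamine at 37 °C, 5% CO2, seeded at 1 x 10^5 cells/well. Exposed to compound at 1.0-1,000 µg/mL for 24 h. MTT added, absorbance read at 540 nm 3 h later. IC50 obtained by non-linear regression of viability data.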

| SMILES | IC50 [µM] |
| --- | --- |
| COc1ccc2nc(-c3ccccc3)cc(-c3ccccc3)c2c1 | 925 |
| COc1cc(-c2cc(-c3ccccc3)c3cc(Br)ccc3n2)cc(OC)c1OC | 104 |

Test system: Candida albicans
Experiment: Growth inhibition of Candida albicans ATCC 10231 at 250 ug/ml incubated for 48 hrs under dark condition by broth microdilution assay relative to amphotericin B
Format: functional
Conditions: ATCC 10231, 48 h, read-out: GI
Outline: (§3)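 Yeast broth microdilution (CLSI M27-A3), RPMI-1640, inoculum 1-5 x 10^3 CFU/mL, DMSO ≤1%, 48 h at 30 °C in a moist, dark chamber. […]. Triplicate; amphotericin B as positive control.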

| SMILES | inhibition of growth at 250 µg/mL [%] |
| --- | --- |
| COc1ccc2nc(-c3ccccc3)cc(-c3ccccc3)c2c1 | 57.2 |
| Fc1ccc(-c2cc(-c3ccccc3)c3cc(Br)ccc3n2)cc1 | 17.2 |
| COc1cc(-c2cc(-c3ccccc3)c3cc(Br)ccc3n2)cc(OC)c1OC | 82.7 |

Test system: not listed separately
Experiment: Antiproliferative activity against human NCI-H226 cells harboring TP53 mutant after 24 hrs by MTT assay
Format: functional, cell-based
Conditions: NCI-H226, 24 h
Outline: as §2

| SMILES | IC50 [µM] |
| --- | --- |
| COc1ccc2nc(-c3ccccc3)cc(-c3ccccc3)c2c1 | 57 |
| COc1cc(-c2cc(-c3ccccc3)c3cc(Br)ccc3n2)cc(OC)c1OC | 61 |

Test system: not listed separately
Experiment: Antioxidant activity assessed as fluorescent light-induced superoxide anion scavenging activity incubated for 10 mins by nitroblue tetrazolium dye based assay
Format: functional
Conditions: not given
Outline: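 Riboflavin/light superoxide system: 50 mM phosphate pH 7.8, 13 mM L-methionine, 75 µM NBT, 100 µM EDTA, 2 µM riboflavin, compound 0-200 µg/mL. Fluorescent light for 10 min at 25 °C, dark controls, scavenging measured at 575 nm. Resveratrol as reference.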

| SMILES | SC50 [µM] |
| --- | --- |
| COc1ccc2nc(-c3ccccc3)cc(-c3ccccc3)c2c1 | > 250 |
| COc1cc(-c2cc(-c3ccccc3)c3cc(Br)ccc3n2)cc(OC)c1OC | > 250 |

Test system: Candida albicans
Experiment: Growth inhibition of Candida albicans ATCC 10231 at 3.9 ug/ml incubated for 48 hrs under dark condition by broth microdilution assay relative to amphotericin B
Format: functional
Conditions: ATCC 10231, 48 h, read-out: GI
Outline: as §3

| SMILES | inhibition of growth at 3.9 µg/mL [%] |
| --- | --- |
| COc1ccc2nc(-c3ccccc3)cc(-c3ccccc3)c2c1 | 0 |
| Fc1ccc(-c2cc(-c3ccccc3)c3cc(Br)ccc3n2)cc1 | 0.19 |
| COc1cc(-c2cc(-c3ccccc3)c3cc(Br)ccc3n2)cc(OC)c1OC | 0 |

Test system: not listed separately
Experiment: Antiproliferative activity against human Hep2C cells after 24 hrs by MTT assay
Format: functional, cell-based
Conditions: not given
Outline: as §2

| SMILES | IC50 [µM] |
| --- | --- |
| COc1ccc2nc(-c3ccccc3)cc(-c3ccccc3)c2c1 | 496 |
| Fc1ccc(-c2cc(-c3ccccc3)c3cc(Br)ccc3n2)cc1 | 5 |

Test system: Candida albicans
Experiment: Growth inhibition of Candida albicans ATCC 10231 at 7.81 ug/ml incubated for 48 hrs under dark condition by broth microdilution assay relative to amphotericin B
Format: functional
Conditions: ATCC 10231, 48 h, read-out: GI
Outline: as §3

| SMILES | inhibition of growth at 7.81 µg/mL [%] |
| --- | --- |
| COc1ccc2nc(-c3ccccc3)cc(-c3ccccc3)c2c1 | 0 |
| Fc1ccc(-c2cc(-c3ccccc3)c3cc(Br)ccc3n2)cc1 | 1.37 |
| COc1cc(-c2cc(-c3ccccc3)c3cc(Br)ccc3n2)cc(OC)c1OC | 2.99 |

Test system: NCI-H226
Experiment: Selectivity index, ratio of IC50 for human CCD-19Lu cells to IC50 for human NCI-H226 cells
Format: functional
Conditions: not given
Outline: (§4)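 Selectivity index equals IC50 in non-tumour CCD 19-Lu lung fibroblasts divided by IC50 in the tumour line. Both IC50s come from the 24 h MTT assay (read at 540 nm) over 1.0-1,000 µg/mL.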

| SMILES | Ratio IC50 |
| --- | --- |
| COc1ccc2nc(-c3ccccc3)cc(-c3ccccc3)c2c1 | 16 |
| COc1cc(-c2cc(-c3ccccc3)c3cc(Br)ccc3n2)cc(OC)c1OC | 1 |

Test system: Candida albicans
Experiment: Growth inhibition of Candida albicans ATCC 10231 at 31.25 ug/ml incubated for 48 hrs under dark condition by broth microdilution assay relative to amphotericin B
Format: functional
Conditions: ATCC 10231, 48 h, read-out: GI
Outline: as §3

| SMILES | inhibition of growth at 31.25 µg/mL [%] |
| --- | --- |
| COc1ccc2nc(-c3ccccc3)cc(-c3ccccc3)c2c1 | 8.43 |
| Fc1ccc(-c2cc(-c3ccccc3)c3cc(Br)ccc3n2)cc1 | 4.35 |
| COc1cc(-c2cc(-c3ccccc3)c3cc(Br)ccc3n2)cc(OC)c1OC | 12.9 |

Test system: not listed separately
Experiment: Antiproliferative activity against human TOV21G harboring wild type TP53 cells after 24 hrs by MTT assay
Format: functional, cell-based
Conditions: not given
Outline: as §2

| SMILES | IC50 [µM] |
| --- | --- |
| COc1ccc2nc(-c3ccccc3)cc(-c3ccccc3)c2c1 | 110 |
| Fc1ccc(-c2cc(-c3ccccc3)c3cc(Br)ccc3n2)cc1 | 570 |
| COc1cc(-c2cc(-c3ccccc3)c3cc(Br)ccc3n2)cc(OC)c1OC | 493 |

Test system: Candida albicans
Experiment: Antifungal activity against Candida albicans ATCC 10231 incubated for 48 hrs under dark condition by broth microdilution assay
Format: functional
Conditions: ATCC 10231, 48 h
Outline: as §1

| MIC50 [µg/mL] | MIC80 [µg/mL] | SMILES |
| --- | --- | --- |
| 250 (≈ 803 µM) | > 250 | COc1ccc2nc(-c3ccccc3)cc(-c3ccccc3)c2c1 |
| > 250 | > 250 | Fc1ccc(-c2cc(-c3ccccc3)c3cc(Br)ccc3n2)cc1 |
| 125 (≈ 278 µM) | 250 (≈ 555 µM) | COc1cc(-c2cc(-c3ccccc3)c3cc(Br)ccc3n2)cc(OC)c1OC |

Test system: Candida albicans
Experiment: Growth inhibition of Candida albicans ATCC 10231 at 125 ug/ml incubated for 48 hrs under dark condition by broth microdilution assay relative to amphotericin B
Format: functional
Conditions: ATCC 10231, 48 h, read-out: GI
Outline: as §3

| SMILES | inhibition of growth at 125 µg/mL [%] |
| --- | --- |
| COc1ccc2nc(-c3ccccc3)cc(-c3ccccc3)c2c1 | 20.9 |
| Fc1ccc(-c2cc(-c3ccccc3)c3cc(Br)ccc3n2)cc1 | 6.09 |
| COc1cc(-c2cc(-c3ccccc3)c3cc(Br)ccc3n2)cc(OC)c1OC | 52.9 |

Test system: Candida albicans
Experiment: Growth inhibition of Candida albicans ATCC 10231 at 15.62 ug/ml incubated for 48 hrs under dark condition by broth microdilution assay relative to amphotericin B
Format: functional
Conditions: ATCC 10231, 48 h, read-out: GI
Outline: as §3

| SMILES | inhibition of growth at 15.62 µg/mL [%] |
| --- | --- |
| COc1ccc2nc(-c3ccccc3)cc(-c3ccccc3)c2c1 | 4 |
| Fc1ccc(-c2cc(-c3ccccc3)c3cc(Br)ccc3n2)cc1 | 4.24 |
| COc1cc(-c2cc(-c3ccccc3)c3cc(Br)ccc3n2)cc(OC)c1OC | 7.32 |

Test system: not listed separately
Experiment: Antioxidant activity assessed as DPPH radical scavenging activity incubated for 30 mins under dark condition
Format: functional
Conditions: not given
Outline: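 DPPH (100 µM) in ethanolic medium, stirred 30 min in the dark, absorbance at 517 nm. Compound varied from 0 to 160 µg/mL to find the concentration scavenging 50% of radicals. Three independent experiments, each in triplicate.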

| SMILES | SC50 [µM] |
| --- | --- |
| COc1ccc2nc(-c3ccccc3)cc(-c3ccccc3)c2c1 | 168 |
| COc1cc(-c2cc(-c3ccccc3)c3cc(Br)ccc3n2)cc(OC)c1OC | 428 |

Test system: not listed separately
Experiment: Antioxidant activity assessed as DPPH radical scavenging activity at 160 uM incubated for 30 mins under dark condition
Format: functional
Conditions: not given
Outline: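 Compound at 160 µM incubated with 100 µM DPPH in ethanolic medium, stirred in the dark for 30 min, read at 517 nm. Resveratrol as positive control. Three independent experiments, each in triplicate.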

| SMILES | Activity [%] |
| --- | --- |
| COc1ccc2nc(-c3ccccc3)cc(-c3ccccc3)c2c1 | 45 to 55 |

Test system: not listed separately
Experiment: Selectivity index, ratio of IC50 for human CCD-19Lu cells to IC50 for human TOV21G cells
Format: functional
Conditions: not given
Outline: as §4

| SMILES | Ratio IC50 |
| --- | --- |
| COc1ccc2nc(-c3ccccc3)cc(-c3ccccc3)c2c1 | 8 |
| COc1cc(-c2cc(-c3ccccc3)c3cc(Br)ccc3n2)cc(OC)c1OC | 0 |

Test system: not listed separately
Experiment: Selectivity index, ratio of IC50 for human CCD-19Lu cells to IC50 for human Hep2C cells
Format: functional
Conditions: not given
Outline: as §4

| SMILES | Ratio IC50 |
| --- | --- |
| COc1ccc2nc(-c3ccccc3)cc(-c3ccccc3)c2c1 | 1 |

Test system: not listed separately
Experiment: Antioxidant activity assessed as fluorescent light-induced superoxide anion scavenging activity at 160 uM incubated for 10 mins by nitroblue tetrazolium dye based assay
Format: functional
Conditions: not given
Outline: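 Superoxide generated photochemically in 50 mM phosphate buffer pH 7.8 with 13 mM L-methionine, 75 µM nitroblue tetrazolium, 100 µM EDTA and 2 µM riboflavin. Compound at 160 µM. 10 min at 25 °C under fluorescent light; dark controls. Read at 575 nm. Resveratrol as positive control; three independent experiments in triplicate.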

| SMILES | Activity |
| --- | --- |
| Fc1ccc(-c2cc(-c3ccccc3)c3cc(Br)ccc3n2)cc1 | Active |

Test system: Candida albicans
Experiment: Growth inhibition of Candida albicans ATCC 10231 at 62.5 ug/ml incubated for 48 hrs under dark condition by broth microdilution assay relative to amphotericin B
Format: functional
Conditions: ATCC 10231, 48 h, read-out: GI
Outline: as §3

| SMILES | inhibition of growth at 62.5 µg/mL [%] |
| --- | --- |
| COc1ccc2nc(-c3ccccc3)cc(-c3ccccc3)c2c1 | 12.2 |
| Fc1ccc(-c2cc(-c3ccccc3)c3cc(Br)ccc3n2)cc1 | 4.13 |
| COc1cc(-c2cc(-c3ccccc3)c3cc(Br)ccc3n2)cc(OC)c1OC | 20.8 |
